Where a name gives a salt, the structure may show the parent alone.
Test system: not listed separately
Assay: Selectivity index, ratio of CC50 for mock-infected human MT4 cells to EC50 for HIV1 RES056 expressing reverse transcriptase K103N + Y181C double mutant
Type: toxicity, cell-based
Conditions: read-out: Ratio CC50/EC50

Question: With `Cc1cc(C)c(Oc2cc(NC3CCN(Cc4ccc(F)cc4)CC3)nc3ncnn23)c(C)c1` as the compound, how does the selectivity ratio read?
Answer: < 1

Question: With `Cc1cc(C)c(Oc2cc(NC3CCN(Cc4cccc(F)c4)CC3)nc3ncnn23)c(C)c1` as the compound, how does the selectivity ratio read?
Answer: ≤ 1

Question: For `Cc1cc(C)c(Oc2cc(NC3CCN(Cc4ccccc4)CC3)nc3ncnn23)c(C)c1`, which selectivity ratio is on record?
Answer: < 1

Question: Which selectivity ratio does the source give for `Cc1cc(C)c(Oc2cc(NC3CCN(Cc4ccccc4C#N)CC3)nc3ncnn23)c(C)c1` here?
Answer: < 1

Question: With `Cc1cc(C)c(Oc2cc(NC3CCN(Cc4ccc(C(N)=O)cc4)CC3)nc3ncnn23)c(C)c1` as the compound, how does the selectivity ratio read?
Answer: < 1

Question: With `Cc1cc(C)c(Oc2cc(NC3CCN(Cc4ccc(F)cc4F)CC3)nc3ncnn23)c(C)c1` as the compound, how does the selectivity ratio read?
Answer: < 1

Question: With `Cc1cc(C)c(Oc2cc(NC3CCN(CC4CCCCC4)CC3)nc3ncnn23)c(C)c1` as the compound, how does the selectivity ratio read?
Answer: < 1

Question: Which selectivity ratio does the source give for `Cc1cc(C)c(Oc2cc(NC3CCN(Cc4ccc(Br)cc4)CC3)nc3ncnn23)c(C)c1` here?
Answer: < 1

Question: With `Cc1cc(C)c(Oc2cc(NC3CCN(Cc4ccccc4C)CC3)nc3ncnn23)c(C)c1` as the compound, how does the selectivity ratio read?
Answer: < 1

Question: Which selectivity ratio does the source give for `Cc1cc(C)c(Oc2cc(NC3CCN(Cc4cc(F)ccc4F)CC3)nc3ncnn23)c(C)c1` here?
Answer: < 1

Question: With `CC(=O)c1ccc(CN2CCC(Nc3cc(Oc4c(C)cc(C)cc4C)n4ncnc4n3)CC2)cc1` as the compound, how does the selectivity ratio read?
Answer: < 1

Question: With `Cc1cc(C)c(Oc2cc(NC3CCN(Cc4ccncc4)CC3)nc3ncnn23)c(C)c1` as the compound, how does the selectivity ratio read?
Answer: 7

Question: Which selectivity ratio does the source give for `Cc1ccc(CN2CCC(Nc3cc(Oc4c(C)cc(C)cc4C)n4ncnc4n3)CC2)cc1` here?
Answer: < 1

Question: With `Cc1cc(C)c(Oc2cc(NC3CCN(Cc4ccc([N+](=O)[O-])cc4)CC3)nc3ncnn23)c(C)c1` as the compound, how does the selectivity ratio read?
Answer: < 1

Question: With `Cc1cc(C)c(Oc2cc(NC3CCN(Cc4ccc(F)c(F)c4)CC3)nc3ncnn23)c(C)c1` as the compound, how does the selectivity ratio read?
Answer: < 1

Question: For `CC(C)Nc1cccnc1N1CCN(C(=O)c2cc3cc(NS(C)(=O)=O)ccc3[nH]2)CC1` [DELAVIRDINE MESYLATE], which selectivity ratio is on record?
Answer: 1

Test system: not listed separately
Assay: Selectivity index, ratio of CC50 for mock-infected human MT4 cells to EC50 for HIV1 3B infected in human MT4 cells
Type: toxicity, cell-based
Conditions: mock-infected MT4 cells and MT4 cells infected with HIV1 3B, read-out: Ratio CC50/EC50

Question: For `Cc1cc(C)c(Oc2cc(NC3CCN(Cc4ccc(F)cc4)CC3)nc3ncnn23)c(C)c1`, which selectivity ratio is on record?
Answer: 424

Question: For `Cc1cc(C)c(Oc2cc(NC3CCN(Cc4cccc(F)c4)CC3)nc3ncnn23)c(C)c1`, which selectivity ratio is on record?
Answer: ≥ 238

Question: For `Cc1cc(C)c(Oc2cc(NC3CCN(Cc4ccccc4)CC3)nc3ncnn23)c(C)c1`, which selectivity ratio is on record?
Answer: 708

Question: With `Cc1cc(C)c(Oc2cc(NC3CCN(Cc4ccccc4C#N)CC3)nc3ncnn23)c(C)c1` as the compound, how does the selectivity ratio read?
Answer: 356

Question: Which selectivity ratio does the source give for `Cc1cc(C)c(Oc2cc(NC3CCN(Cc4ccc(C(N)=O)cc4)CC3)nc3ncnn23)c(C)c1` here?
Answer: 1180

Question: For `Cc1cc(C)c(Oc2cc(NC3CCN(Cc4ccc(F)cc4F)CC3)nc3ncnn23)c(C)c1`, which selectivity ratio is on record?
Answer: 255

Question: Which selectivity ratio does the source give for `Cc1cc(C)c(Oc2cc(NC3CCN(CC4CCCCC4)CC3)nc3ncnn23)c(C)c1` here?
Answer: 50

Question: With `Cc1cc(C)c(Oc2cc(NC3CCN(Cc4ccc(Br)cc4)CC3)nc3ncnn23)c(C)c1` as the compound, how does the selectivity ratio read?
Answer: 320

Question: Which selectivity ratio does the source give for `Cc1cc(C)c(Oc2cc(NC3CCN(Cc4ccccc4C)CC3)nc3ncnn23)c(C)c1` here?
Answer: 590

Question: Which selectivity ratio does the source give for `Cc1cc(C)c(Oc2cc(NC3CCN(Cc4cc(F)ccc4F)CC3)nc3ncnn23)c(C)c1` here?
Answer: 243

Question: Which selectivity ratio does the source give for `CC(=O)c1ccc(CN2CCC(Nc3cc(Oc4c(C)cc(C)cc4C)n4ncnc4n3)CC2)cc1` here?
Answer: 2060

Question: With `Cc1cc(C)c(Oc2cc(NC3CCN(Cc4ccncc4)CC3)nc3ncnn23)c(C)c1` as the compound, how does the selectivity ratio read?
Answer: 2650

Question: With `Cc1ccc(CN2CCC(Nc3cc(Oc4c(C)cc(C)cc4C)n4ncnc4n3)CC2)cc1` as the compound, how does the selectivity ratio read?
Answer: 679

Question: Which selectivity ratio does the source give for `Cc1cc(C)c(Oc2cc(NC3CCN(Cc4ccc([N+](=O)[O-])cc4)CC3)nc3ncnn23)c(C)c1` here?
Answer: 522

Question: For `Cc1cc(C)c(Oc2cc(NC3CCN(Cc4ccc(F)c(F)c4)CC3)nc3ncnn23)c(C)c1`, which selectivity ratio is on record?
Answer: 346

Question: With `CC(C)Nc1cccnc1N1CCN(C(=O)c2cc3cc(NS(C)(=O)=O)ccc3[nH]2)CC1` [DELAVIRDINE MESYLATE] as the compound, how does the selectivity ratio read?
Answer: > 67

Test system: Human immunodeficiency virus 1
Assay: Antiviral activity against HIV1 RES056 expressing reverse transcriptase K103N + Y181C double mutant infected in human MT4 cells assessed as reduction in virus-induced cytopathic effect after 5 days by MTT assay
Type: functional, organism-based
Conditions: Human immunodeficiency virus 1, RES056, MT4, 120 h
In short: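 MT-4 cells resuspended at 6 × 10⁵ cells/mL, infected with HIV-1 RES056 stock at 100–300 CCID50, compound in serial five-fold dilutions in triplicate wells alongside mock-infected wells. Viability read by MTT after 5 days.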

Question: For `Cc1cc(C)c(Oc2cc(NC3CCN(Cc4ccc(F)cc4)CC3)nc3ncnn23)c(C)c1`, which EC50 is on record?
Answer: > 24 µM

Question: For `Cc1cc(C)c(Oc2cc(NC3CCN(Cc4cccc(F)c4)CC3)nc3ncnn23)c(C)c1`, which EC50 is on record?
Answer: ≥ 39 µM

Question: With `Cc1cc(C)c(Oc2cc(NC3CCN(Cc4ccccc4)CC3)nc3ncnn23)c(C)c1` as the compound, how does the EC50 read?
Answer: > 25 µM

Question: With `Cc1cc(C)c(Oc2cc(NC3CCN(Cc4ccccc4C#N)CC3)nc3ncnn23)c(C)c1` as the compound, how does the EC50 read?
Answer: > 27 µM

Question: For `Cc1cc(C)c(Oc2cc(NC3CCN(Cc4ccc(C(N)=O)cc4)CC3)nc3ncnn23)c(C)c1`, which EC50 is on record?
Answer: > 24 µM

Question: For `Cc1cc(C)c(Oc2cc(NC3CCN(Cc4ccc(F)cc4F)CC3)nc3ncnn23)c(C)c1`, which EC50 is on record?
Answer: > 23 µM

Question: With `Cc1cc(C)c(Oc2cc(NC3CCN(CC4CCCCC4)CC3)nc3ncnn23)c(C)c1` as the compound, how does the EC50 read?
Answer: > 13 µM

Question: Which EC50 does the source give for `Cc1cc(C)c(Oc2cc(NC3CCN(Cc4ccc(Br)cc4)CC3)nc3ncnn23)c(C)c1` here?
Answer: > 30 µM

Question: With `Cc1cc(C)c(Oc2cc(NC3CCN(Cc4ccccc4C)CC3)nc3ncnn23)c(C)c1` as the compound, how does the EC50 read?
Answer: > 24 µM

Question: Which EC50 does the source give for `Cc1cc(C)c(Oc2cc(NC3CCN(Cc4cc(F)ccc4F)CC3)nc3ncnn23)c(C)c1` here?
Answer: > 24 µM

Question: Which EC50 does the source give for `CC(=O)c1ccc(CN2CCC(Nc3cc(Oc4c(C)cc(C)cc4C)n4ncnc4n3)CC2)cc1` here?
Answer: > 18 µM

Question: Which EC50 does the source give for `Cc1cc(C)c(Oc2cc(NC3CCN(Cc4ccncc4)CC3)nc3ncnn23)c(C)c1` here?
Answer: 6.4 µM

Question: For `Cc1ccc(CN2CCC(Nc3cc(Oc4c(C)cc(C)cc4C)n4ncnc4n3)CC2)cc1`, which EC50 is on record?
Answer: > 49 µM

Question: For `Cc1cc(C)c(Oc2cc(NC3CCN(Cc4ccc([N+](=O)[O-])cc4)CC3)nc3ncnn23)c(C)c1`, which EC50 is on record?
Answer: > 18 µM

Question: For `Cc1cc(C)c(Oc2cc(NC3CCN(Cc4ccc(F)c(F)c4)CC3)nc3ncnn23)c(C)c1`, which EC50 is on record?
Answer: > 23 µM

Question: For `CC(C)Nc1cccnc1N1CCN(C(=O)c2cc3cc(NS(C)(=O)=O)ccc3[nH]2)CC1` [DELAVIRDINE MESYLATE], which EC50 is on record?
Answer: > 36 µM

Test system: Human immunodeficiency virus 1
Assay: Antiviral activity against HIV1 3B infected in human MT4 cells assessed as reduction in virus-induced cytopathic effect after 5 days by MTT assay
Type: functional, organism-based
Conditions: Human immunodeficiency virus 1, 3B, MT4, 120 h
In short: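 MT-4 cells at 6 × 10⁵ cells/mL infected with HIV-1 IIIB stock at 100-300 CCID50. Test compounds added as serial five-fold dilutions in triplicate wells. Viability of infected cells read spectrophotometrically by MTT 5 days after infection. Values are the mean ± SD of at least two parallel tests.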

Question: For `Cc1cc(C)c(Oc2cc(NC3CCN(Cc4ccc(F)cc4)CC3)nc3ncnn23)c(C)c1`, which EC50 is on record?
Answer: 56 nM

Question: For `Cc1cc(C)c(Oc2cc(NC3CCN(Cc4cccc(F)c4)CC3)nc3ncnn23)c(C)c1`, which EC50 is on record?
Answer: 104 nM

Question: For `Cc1cc(C)c(Oc2cc(NC3CCN(Cc4ccccc4)CC3)nc3ncnn23)c(C)c1`, which EC50 is on record?
Answer: 36 nM

Question: Which EC50 does the source give for `Cc1cc(C)c(Oc2cc(NC3CCN(Cc4ccccc4C#N)CC3)nc3ncnn23)c(C)c1` here?
Answer: 77 nM

Question: Which EC50 does the source give for `Cc1cc(C)c(Oc2cc(NC3CCN(Cc4ccc(C(N)=O)cc4)CC3)nc3ncnn23)c(C)c1` here?
Answer: 21 nM

Question: For `Cc1cc(C)c(Oc2cc(NC3CCN(Cc4ccc(F)cc4F)CC3)nc3ncnn23)c(C)c1`, which EC50 is on record?
Answer: 90 nM

Question: With `Cc1cc(C)c(Oc2cc(NC3CCN(CC4CCCCC4)CC3)nc3ncnn23)c(C)c1` as the compound, how does the EC50 read?
Answer: 245 nM

Question: For `Cc1cc(C)c(Oc2cc(NC3CCN(Cc4ccc(Br)cc4)CC3)nc3ncnn23)c(C)c1`, which EC50 is on record?
Answer: 92 nM

Question: Which EC50 does the source give for `Cc1cc(C)c(Oc2cc(NC3CCN(Cc4ccccc4C)CC3)nc3ncnn23)c(C)c1` here?
Answer: 42 nM

Question: With `Cc1cc(C)c(Oc2cc(NC3CCN(Cc4cc(F)ccc4F)CC3)nc3ncnn23)c(C)c1` as the compound, how does the EC50 read?
Answer: 98 nM

Question: With `CC(=O)c1ccc(CN2CCC(Nc3cc(Oc4c(C)cc(C)cc4C)n4ncnc4n3)CC2)cc1` as the compound, how does the EC50 read?
Answer: 8.7 nM

Question: Which EC50 does the source give for `Cc1cc(C)c(Oc2cc(NC3CCN(Cc4ccncc4)CC3)nc3ncnn23)c(C)c1` here?
Answer: 17 nM

Question: Which EC50 does the source give for `Cc1ccc(CN2CCC(Nc3cc(Oc4c(C)cc(C)cc4C)n4ncnc4n3)CC2)cc1` here?
Answer: 72 nM

Question: With `Cc1cc(C)c(Oc2cc(NC3CCN(Cc4ccc([N+](=O)[O-])cc4)CC3)nc3ncnn23)c(C)c1` as the compound, how does the EC50 read?
Answer: 35 nM

Question: Which EC50 does the source give for `Cc1cc(C)c(Oc2cc(NC3CCN(Cc4ccc(F)c(F)c4)CC3)nc3ncnn23)c(C)c1` here?
Answer: 67 nM

Question: For `CC(C)Nc1cccnc1N1CCN(C(=O)c2cc3cc(NS(C)(=O)=O)ccc3[nH]2)CC1` [DELAVIRDINE MESYLATE], which EC50 is on record?
Answer: 540 nM
